# Measured values: the RNAGym collection of RNA variant scans (doi:10.1126/science.aae0568)
# Fewer inactive variants are shown than the library holds.
# B1: tRNA (parent)
# chain: GUUCCGUUGGCGUAAUGGUAACGCGUCUCCCUCCUAAGGAGAAGACUGCGGGUUCGAGUCCCGUACGGAACG
# Variants of: B1
# Test: yeast fitness relative to wild type (ratio to wild type); higher = fitter; tRNA-Arg(CCU), competitive growth, 37 C, YPD
# Outline: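 Variants of the tRNA-Arg(CCU) gene, chemically synthesised with a 3% per-site mutation rate at 69 sites, were placed at the native genomic locus in Saccharomyces cerevisiae. The pooled strains were competed in YPD at 37°C for 24 hours in six parallel replicates. Gene amplicons from the start population and from each end population were read by 100-nucleotide paired-end sequencing. Darwinian fitness relative to wild type came from changes in genotype frequencies; genotypes needed ≥ 100 starting reads, and estimates < 0.5 were set to 0.5.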
row,Variant,yeast fitness
1,GUUCCGUUGGCGUCAUGGUAACGCGUCUCCCUCCUAAGGAGAAGACUGCGGGUUCGAGUCCCGAACGGAACG,0.651
2,GUUACGUUGGGGUAAUGGUAACGCGUCUCCAUCCUAAGGAGGAGACUGCGGGUUCGAGUCCCGUACGGAACG,≤ 0.5
3,GUUCCGUCGGCGUAAUGGUAACGCGUCUCCCUCCUAAGGAGAUGACUGCGGGUUCGAGUCCCGUACGGAACG,1.03
4,GUUCCGUUGGCGUAAUGGUAACGCGUCUCCCUCCUAGGGAGAAGUCUGCGGGUUCGAGUCCCGUACGGAACG,0.684
5,GUUCUGCUGGCGUAUUGGUAACGCGUCUCCCUCCUAAGGUGAAGACUGCGGGUUCGAGACCCGUUCGAAACG,0.542
6,GUUCCGUUGGCGUAAUGGUUACGCGUCUCCCUCCUUAGGAGAAAACUGCGCAUUCGAGUCCCGUACGGAACG,≤ 0.5
7,GUUCCGUUGGCGUAAUGAAAACGCGUGUCCCUCCUAAGCAGAAGACUGCGGGUUCGAGUCCCGUACGGAACG,≤ 0.5
8,GUUCCGUUGGCGUAAUGGUACCGCGUCUCCCUCCUAAGGAGACGACUGCGGGUUCGCGUCCCGUACGGAACG,≤ 0.5
9,GUUCCGUUGGCGUAAUGGUAACGAGUCUCCCUCCUAAGGACAAGACUACGGGUUCGAGUCCCGUACGGAACG,0.625
10,GUUCCGUUGGCGUAAUGGUAACGCGUUUCCCUCCUCAGGAGAAGACUGCGGGUUCGAGUCUCGUACGGAACG,≤ 0.5
11,GUUCCGUUGGCGUAAUGGUAAUGCGUCUCCCUCCUAAGGGGAAGACUGCGGGUUCGAGUCUCGGACGGUACG,≤ 0.5
12,GUUCCGUUGGCGUAAUGGUACCGCGUCUCCCUCCUAAGGAGAAGACUGCGGCUUCGAGUCCCGUACCGAACG,≤ 0.5
13,GUUCUGUUGGCGUAAUGGUAACGAGUGUCCCUCCUAAGGAGAAGACUGCGGGUUCGAGUCACGUAGGGAACG,0.624
14,GUUCCGUUGCCGUAAUGGUAGCGCGUCUCACUCCUAACGAGAAGAUUGCGGGUUCGAGUCCCGUACGGACCG,0.869
15,GUUCCGUUGGCGUAAUGGUUACGCGUCUCCCUCCUAAGGAGAAGCCUGCAGGUUCGAGUCCCGUACGGAACG,0.675
16,GUUCCGUUGGCGUAAUGGUAACGCGUCUCCCUCCUAAGGAGACGACUGCGGGUUCGUGUCCGGUACGGAACG,0.571
17,GUUCCGUGGGCGUAAUGGUAACGCGUCUCCCUCCUAAGGAGAAGACUGCGGGUUCGAGUCCCGUAUGGAACG,0.668
18,GUUCCGUUGGCGUAAUGGUGACGCGUCUCCCUGCUAAGGAGAAGACUGAGGGUGCGAGUCCCGUGCGGAACG,≤ 0.5
19,GUUCCGUCGGCGUAAUGGUAACGCGUCUCCCUCCUAAGGAGAAGACUGCGGAUUCGAGUCCCGUACAGAACG,≤ 0.5

row,Variant,yeast fitness
1,GUUCCGUUGGCGUAUUGGUAACCCGUCUCCCUACUAAGGAGAAGACUGCGGGUUCGAGUCCCGUAUGCAACG,≤ 0.5
2,GUUCCGUAGGCGUAAUGGUAACGCGUCUCCCUCCUAAGGAGAAGACUGCGGGUUCGAGUGCCGUACAGAACG,≤ 0.5
3,GUUCCGGUGGGGUAAUGGUAACGCGUCUCCCUCUUAAGGAAAAGACUGCGGGUUCGAGUCACGUCCGGAACG,≤ 0.5
4,GUUCCGUUGGGGUAAUGGUAACGCGUCUCCCUCCUAAGGAGAAGGCUGUGGGUUAGAGUCCCGUACGGAACG,≤ 0.5
5,GUUCCGUUGGCGUAAUGGUAUCGCGUCUCCCUCGUAAGAAGAAGACUGCGGGUUUGAGUCCCGUACGGAACG,≤ 0.5
6,GUUCUGUUGGCGUAAUGGUAACGCGUCUCCCUGCUAAGGAGAAGACUGAGGGUUCGAGUCCCGUACGGAACG,≤ 0.5
7,GUUCCGUUGGGGUAAUGGCAACGCGUCUCCCUCCUAAGGAGAAGACUGCGGGUUCGACUCCCGUACGGAACG,≤ 0.5
8,GUUGGGUUGGCGUUAUGGUAACGCGUCUCCCUCCUAAGGAGAAGACUGGGGGUUCGUGUCCCAUACAGAACG,0.631
9,GUUCGGUUGGCCUAAUGGUUACGGGUCUCCCUACUAAGGAGAAGAAUGCGGGUUAGAGUCCCGUACGGAACG,≤ 0.5
10,GUUCCGUUGGCGUAAUGGUAACGUGUCUCCCUCCUAAGGAGAAGACUGCGGGUUCGAGUCGCGUAUGGUACG,0.539
11,GUUCCGUUGGCGUAAUGGUAAGGCGUGUCCCUCCUAAGAAGAAGACUGCGGGUUCGAGUCCCGCACGGAACG,0.604
12,GUUCCCGUGGCGUAAGGGUAACGCGUCUCCCUCCUAAGGAGAGGACUGCGGGUUCGAGUCCCGUCCGGAACG,0.805
13,GUUCCGUUGGCGUAGUGGUAACGCGUCUCGCUCCUAAGGAGAAGACUGCGGGUUCGAGUCCGGUACGGAACG,≤ 0.5
14,GUUCCGUUGGCGUUAUGGUAACGCGUCUCUCUCCUAAGGAGCAGACUGCGGGUUCGAGUCCCGUACGGAACG,≤ 0.5
15,GUUCCGUUGGCGUGUUGGUAACGCGUCUCCCUCCUAAGGAGAAGUCUGCGGGUUCGAGUCCCGUACGGAACG,≤ 0.5
16,GAUCCGUUCGCGUAAUAGUAACGCGUCUCCCUCCUAAGGAGAAGACUGCGGGUUCGAGUCCCGUACGGAACG,≤ 0.5
17,GUUUCGUUGGCGUAAUGGUAACGCGUCUCCCUCCUAAGGAGAAGACUGCGGGUUCGAGUGUCGUACGAAACG,≤ 0.5
18,GUUCCGUUGGCGUAAUGGUAACGCGUCUCCCUCCUAAGGAGAAGACUGCGGGUUCGAGUCCCGUAAGGUACG,0.693
19,GUUCCGUUGGCGUAAUCGUAACGCGCCCGCCUCCUAAGGAGCAGACUGCGAGUUCGAGUCCCGUACGGAACG,≤ 0.5
